Most compounds without a hit are left out; they make up all but 2% or so of the library.
IMP-1 inh-1 = blocks Pseudomonas aeruginosa IMP-1 metallo-beta-lactamase. purified IMP-1, nitrocefin hydrolysis, epi-absorbance fluorescence. inhibition, % at 5.6 µM. actives 0.45% (n = 290,000). AID 1556;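 active = inhibition above the mean plus 3 SD of all compounds in the same screening run, cut at about 4.5% in these data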;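 also: 0% = IMP-1 with DMSO and 100% = DMSO wells lacking enzyme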
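System: Purified recombinant IMP-1 metallo-beta-lactamase enzyme | Measured by: Fluorescence quenching readout, ex 480/em 530 nm | Replication: Singlicate | Incubation: 15 min preincubation plus 25 min reaction at 25 °C | Evaluation: Percent inhibition from optical density relative to buffer-blank wells | Benchmarks: DMSO with and without IMP-1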
HKDC1 inh = HKDC1 (human) hexokinase inhibition; Q2TB90; recombinant HKDC1, G6PDH/diaphorase resazurin coupled fluorescence; inhibition, % at 20 µM; actives 0.16% (n = 340,000);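 active = inhibition above about 35% when tested at 20 µM, limit read from the data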;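 also: plate controls were DMSO wells with enzyme for no effect and DMSO wells lacking enzyme for full effect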
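System: Recombinant HKDC1 hexokinase | Amount: HKDC1 at 5 µg/mL | Reagent: Glucose with 1 mM ATP | Doses: Single 20 µM dose | Incubation: Reaction time 90 min, room temperature, protected from light | Signal: Coupled resazurin fluorescence, excitation 525 nm, emission 613 nm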
VIM-2 inhibitor = blocks Pseudomonas aeruginosa VIM-2 metallo-beta-lactamase; inhibition, % at 5.6 µM; purified VIM-2, nitrocefin hydrolysis, epi-absorbance fluorescence; actives 0.89% (n = 290,000); AID 1527;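 active = inhibition above the mean of all tested compounds plus 3 SD, cutoff set per screening run, cut at about 7.5% in these data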;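 also: red hydrolysis product quenches plate fluorescence so inhibitors raise well fluorescence; 0% = enzyme with DMSO and 100% = DMSO without enzyme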
ATG4B inh = blocks human ATG4B protease cleavage of LC3 substrate. inhibition, % at 8.33 µM. actives 0.51% (n = 340,000). ATG4B cleavage of LC3-PLA2, NBD-HPC fluorescence, 1 h; in the data active = inhibition above about 40%
Target sequence (Q9Y4P1 whole entry, looked up): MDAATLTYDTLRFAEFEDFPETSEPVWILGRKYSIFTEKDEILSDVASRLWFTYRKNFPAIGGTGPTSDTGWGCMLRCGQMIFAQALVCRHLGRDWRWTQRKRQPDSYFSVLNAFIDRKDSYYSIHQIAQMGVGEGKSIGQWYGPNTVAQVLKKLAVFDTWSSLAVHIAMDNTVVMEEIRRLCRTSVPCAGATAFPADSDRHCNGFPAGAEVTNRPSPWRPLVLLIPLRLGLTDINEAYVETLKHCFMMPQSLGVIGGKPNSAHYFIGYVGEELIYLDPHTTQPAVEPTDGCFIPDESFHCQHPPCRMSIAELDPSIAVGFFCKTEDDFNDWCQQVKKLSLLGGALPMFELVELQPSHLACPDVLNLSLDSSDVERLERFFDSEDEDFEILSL
PvdQ acylase = P. aeruginosa PvdQ acylase inhibition. actives 0.063% (n = 340,000). purified PvdQ acylase, fluorescence plate reader. inhibition, % at 10 µM. AID 488965; in the data active = inhibition above about 30%, passing the limit was not always enough;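 also: 0% = vehicle neutral wells and 100% = reference inhibitor wells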
beta cell repl = MIN6 beta-cell proliferation induction | proliferation, % at 10 µM | MIN6 cells proliferation, ATPlite luminescence, 48 h; cells starved in 0.2% serum; 100% = growth in 10% serum | actives 0.29% (n = 330,000);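 active = compounds whose signal lies at least 3.5 SD above the mean of all wells on their plate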;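 also: 0% = DMSO-treated cells in low-serum medium and 100% = 10% serum control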
IMP-1 inh-2 = selectivity counter-screen for VIM-2 inhibitors: IMP-1 metallo-beta-lactamase inhibitors. shares compounds with VIM-2 inhibitor. purified IMP-1, nitrocefin hydrolysis, epi-absorbance fluorescence. inhibition, % at 5.6 µM. 1,300 tested, under 10 active. AID 1856; call rule not given here;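 also: 0% = enzyme with vehicle and 100% = vehicle without enzyme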
VIM-2 FRET ctr = counter-screen for VIM-2 inhibitors: epi-absorbance artifacts via FRET; shares compounds with VIM-2 inhibitor; purified VIM-2, CCF2 FRET substrate hydrolysis; inhibition, % at 5.6 µM; actives 23% (n = 1,300); AID 1857;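 active = inhibition above the mean of all tested compounds plus 3 SD, cut at about 19% in these data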;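 also: 0% = VIM-2 plus DMSO and 100% = no enzyme wells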
TEM-1 counter = blocks E. coli TEM-1 beta-lactamase in VIM-2 selectivity screen | inhibition, % at 5.6 µM | shares compounds with VIM-2 inhibitor | Purified TEM-1, nitrocefin hydrolysis, epi-absorbance fluorescence | actives 3% (n = 1,300);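 active = inhibition above that campaign's mean inhibition plus 3 SD, cut at about 0.46% in these data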;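 also: 0% = TEM-1 with DMSO and 100% = TEM-1 with 100 µM potassium clavulanate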
Target sequence (P62593 whole entry, looked up): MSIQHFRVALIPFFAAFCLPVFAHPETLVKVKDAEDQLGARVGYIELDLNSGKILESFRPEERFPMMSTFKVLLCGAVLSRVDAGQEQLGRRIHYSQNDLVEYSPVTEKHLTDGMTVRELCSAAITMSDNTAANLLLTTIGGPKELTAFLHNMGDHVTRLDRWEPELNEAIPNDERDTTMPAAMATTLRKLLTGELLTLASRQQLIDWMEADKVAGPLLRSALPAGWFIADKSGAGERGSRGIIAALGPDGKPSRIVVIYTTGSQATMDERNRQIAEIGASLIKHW
VIM-2 inh conf = confirmation of P. aeruginosa VIM-2 metallo-beta-lactamase inhibitors; inhibition, % at 5.6 µM; actives 96% (n = 1,300); shares compounds with VIM-2 inhibitor; AID 2187; purified VIM-2, nitrocefin hydrolysis, epi-absorbance;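 active = inhibition of the VIM-2 beta-lactamase enzyme above about 11% from the earlier first-round screen, limit read from the data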;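 also: 0% = VIM-2 with DMSO and 100% = buffer wells without enzyme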
* marks the source's active call; other numbers are inactive results.

Results for COC(=O)c1c(NC(=O)c2ccccc2F)sc(C(=O)N2CCOCC2)c1C ?
IMP-1 inh-1: -2; HKDC1 inh: -4; VIM-2 inhibitor: 13*; ATG4B inh: -3; PvdQ acylase: -11; beta cell repl: -2; IMP-1 inh-2: -3; VIM-2 FRET ctr: 1; TEM-1 counter: -7; VIM-2 inh conf: 20*

How did CCN(CC)c1nc(-c2ccc(C(=O)NN)cc2)nc(-c2ccc(C(=O)NN)cc2)n1 do in these assays?
IMP-1 inh-1: -3; HKDC1 inh: 0; VIM-2 inhibitor: 75*; ATG4B inh: -1; PvdQ acylase: 11; beta cell repl: -5; IMP-1 inh-2: -3; VIM-2 FRET ctr: 4; TEM-1 counter: -6; VIM-2 inh conf: 85*

Results for CCOC(=O)CC1C(=O)NCCN1C(=O)c1cc2c(=O)n3cccc(C)c3nc2s1 (stereo not drawn) ?
IMP-1 inh-1: -5; HKDC1 inh: 0; VIM-2 inhibitor: 14*; ATG4B inh: -10; PvdQ acylase: -1; beta cell repl: -1; IMP-1 inh-2: -3; VIM-2 FRET ctr: -6; TEM-1 counter: -3; VIM-2 inh conf: 26*

What do the screens show for `O=C(CSc1nnc(NC(=O)c2ccccc2F)s1)NCc1ccc(F)cc1`?
IMP-1 inh-1: -1; HKDC1 inh: 3; VIM-2 inhibitor: 38*; ATG4B inh: -1; PvdQ acylase: -19; beta cell repl: -6; IMP-1 inh-2: -3; VIM-2 FRET ctr: 61*; TEM-1 counter: -6; VIM-2 inh conf: 44*

Results for Cc1c(OC(C)C(=O)NCCCn2ccnc2)ccc2c3c(c(=O)oc12)CCC3 (stereo not drawn) ?
IMP-1 inh-1: -3; HKDC1 inh: 1; VIM-2 inhibitor: 49*; ATG4B inh: -5; PvdQ acylase: -9; beta cell repl: -2; IMP-1 inh-2: -2; VIM-2 FRET ctr: -3; TEM-1 counter: -8; VIM-2 inh conf: 64*

How did Cc1nc(NCc2cccnc2)c2c3c(sc2n1)CCCC3 do in these assays?
IMP-1 inh-1: -2; HKDC1 inh: 0; VIM-2 inhibitor: 15*; ATG4B inh: 15; PvdQ acylase: -11; beta cell repl: -3; IMP-1 inh-2: -4; VIM-2 FRET ctr: -9; TEM-1 counter: -5; VIM-2 inh conf: 31*

What do the screens show for `Cc1cc(OC(=O)c2ccc(S(=O)(=O)N(C)C)cc2)c([N+](=O)[O-])c(=O)[nH]1`?
IMP-1 inh-1: -3; HKDC1 inh: -6; VIM-2 inhibitor: -2; ATG4B inh: -5; PvdQ acylase: -9; beta cell repl: 3

Results for CCCc1cc(=O)oc2cc(C)cc(OCC(=O)NCCCn3ccnc3)c12 ?
IMP-1 inh-1: -4; HKDC1 inh: -3; VIM-2 inhibitor: 24*; ATG4B inh: -3; PvdQ acylase: -7; beta cell repl: -2; IMP-1 inh-2: -2; VIM-2 FRET ctr: -9; TEM-1 counter: -5; VIM-2 inh conf: 39*

What do the screens show for `Cc1c(OCC(=O)N2CCC[C@@H]2C(=O)O)ccc2c3c(c(=O)oc12)CCC3`?
IMP-1 inh-1: -4; HKDC1 inh: 1; VIM-2 inhibitor: 36*; ATG4B inh: -4; PvdQ acylase: 0; beta cell repl: 3; IMP-1 inh-2: -3; VIM-2 FRET ctr: 51*; TEM-1 counter: -10; VIM-2 inh conf: 37*

Results for CN1CCc2c(sc(NC(=O)c3cc(Cl)sc3Cl)c2C(N)=O)C1 ?
IMP-1 inh-1: 1; HKDC1 inh: 11; VIM-2 inhibitor: 14*; ATG4B inh: 0; beta cell repl: -5; IMP-1 inh-2: -1; VIM-2 FRET ctr: 6; TEM-1 counter: -4; VIM-2 inh conf: 21*

Results for CC(C)c1ccc(NC2CCCN(C(=O)CCN3CCCCC3=O)C2)cc1 (stereo not drawn) ?
IMP-1 inh-1: -2; HKDC1 inh: 1; VIM-2 inhibitor: 0; ATG4B inh: 7; PvdQ acylase: 10; beta cell repl: -4

Results for Cc1ccc(-c2cn3c(=S)[nH]nc3s2)cc1 ?
IMP-1 inh-1: -4; HKDC1 inh: -30; VIM-2 inhibitor: 45*; ATG4B inh: 4; PvdQ acylase: -12; beta cell repl: 1; IMP-1 inh-2: -4; VIM-2 FRET ctr: 69*; TEM-1 counter: -6; VIM-2 inh conf: 54*

Results for CCc1cc(=O)oc2c3c(cc(OCC(=O)NC4CC4)c12)OC(C)(C)CC3 ?
IMP-1 inh-1: 1; HKDC1 inh: 9; VIM-2 inhibitor: 3; ATG4B inh: -5; PvdQ acylase: -7; beta cell repl: -2

How did O=C(O)c1cccc2[nH]c(C(F)(F)F)nc12 do in these assays?
IMP-1 inh-1: -1; HKDC1 inh: 1; VIM-2 inhibitor: -5; ATG4B inh: 1; PvdQ acylase: -2; beta cell repl: -5

How did Cc1ccc(C)c(-n2c3nc(=O)n(C)c(=O)c-3cc3ccccc32)c1 do in these assays?
IMP-1 inh-1: -1; HKDC1 inh: 3; VIM-2 inhibitor: -2; ATG4B inh: 10; PvdQ acylase: -18; beta cell repl: 1

Results for Cc1cccc(NC(=O)Cc2nc(-c3c[nH]c(C(=O)N4CCCC4)c3)cs2)c1 ?
HKDC1 inh: 5; ATG4B inh: -19; PvdQ acylase: -5; beta cell repl: -2

Results for Cc1nn(Cc2ccccc2)c(Cl)c1/C=C/C(=O)OCC(=O)N(C)C1CCS(=O)(=O)C1 (stereo not drawn) ?
IMP-1 inh-1: -1; HKDC1 inh: -6; VIM-2 inhibitor: 0; ATG4B inh: -5; PvdQ acylase: 12; beta cell repl: -3

Results for Cc1cccc(CNc2ncnc3ccc(-c4ccc5c(c4)OCO5)cc23)c1 ?
HKDC1 inh: -5; ATG4B inh: 34; PvdQ acylase: -13; beta cell repl: -6

Results for O=C(COc1cc2oc(=O)c3c(c2cc1Cl)CCC3)NCC(O)c1ccccc1 (stereo not drawn) ?
IMP-1 inh-1: -2; HKDC1 inh: -1; VIM-2 inhibitor: 14*; ATG4B inh: -13; PvdQ acylase: -8; beta cell repl: -1; IMP-1 inh-2: -2; VIM-2 FRET ctr: 2; TEM-1 counter: -5; VIM-2 inh conf: 26*

How did Cc1ccc(NC(=O)CSc2nnc(-c3cccnc3)s2)cc1 do in these assays?
IMP-1 inh-1: 0; HKDC1 inh: -6; VIM-2 inhibitor: 2; ATG4B inh: -3; PvdQ acylase: -12; beta cell repl: 0

Screening results from PubChem BioAssay.
